The source made the active and inactive calls. The calls are words filed in the database; no cut-off is given here.
Columns and labels:
[1] = biological target: 72 kDa type IV collagenase (Homo sapiens, UniProt P08253); assay: Inhibition of recombinant human MMP2 catalytic domain (Tyr110 to Asp452 residues) preincubated for 45 mins followed by […] substrate addition by fluorescence assay
How it was run: (§1)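 Fluorometric kit assay: enzyme added to assay buffer equilibrated to 37 °C, then inhibitor (NNGH as kit control) added and preincubated 45 min at 37 °C; fluorogenic substrate added to start reaction; fluorescence read at Ex/Em 328/420 nm.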

[2] = biological target: Matrix metalloproteinase-9 (Homo sapiens, UniProt P14780); assay: Inhibition of recombinant human MMP9 (Phe107 to Pro449 residues) expressed in Escherichia coli preincubated for 45 mins followed by […] substrate addition by fluorescence assay; how it was run: as §1
Chain of Matrix metalloproteinase-9 (P14780 whole entry): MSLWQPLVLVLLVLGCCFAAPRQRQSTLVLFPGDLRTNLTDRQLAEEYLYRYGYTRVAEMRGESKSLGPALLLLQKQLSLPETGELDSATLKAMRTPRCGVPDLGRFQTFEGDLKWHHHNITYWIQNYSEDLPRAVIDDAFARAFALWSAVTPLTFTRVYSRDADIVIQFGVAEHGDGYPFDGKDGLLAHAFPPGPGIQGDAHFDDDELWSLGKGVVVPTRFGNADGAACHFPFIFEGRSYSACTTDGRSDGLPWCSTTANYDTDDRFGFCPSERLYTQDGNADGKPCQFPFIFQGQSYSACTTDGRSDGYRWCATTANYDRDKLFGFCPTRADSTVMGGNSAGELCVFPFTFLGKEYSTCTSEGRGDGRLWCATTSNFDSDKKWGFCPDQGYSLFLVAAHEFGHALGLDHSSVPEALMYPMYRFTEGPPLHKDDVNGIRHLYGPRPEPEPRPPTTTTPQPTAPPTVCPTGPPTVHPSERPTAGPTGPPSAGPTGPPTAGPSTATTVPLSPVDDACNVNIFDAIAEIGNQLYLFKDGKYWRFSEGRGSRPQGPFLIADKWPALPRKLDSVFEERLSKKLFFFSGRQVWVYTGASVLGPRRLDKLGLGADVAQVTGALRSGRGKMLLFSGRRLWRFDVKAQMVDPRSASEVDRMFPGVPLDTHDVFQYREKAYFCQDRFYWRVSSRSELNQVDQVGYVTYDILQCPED

A549 = assay: Antiproliferative activity against human A549 cells after 48 hrs by MTT assay; format: functional, cell-based; settings: A549, 48 h
How it was run: (§2)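 Cells grown in RPMI1640 with 10% FBS at 37 °C, 5% CO₂; plated 5000 per well, 4 h attachment, then exposed to a range of compound concentrations for 48 h. 0.5% MTT added for 4 h, formazan dissolved in DMSO, absorbance read at 570 nm.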

[3] = Antiproliferative activity against human ES2 cells after 48 hrs by MTT assay; format: functional, cell-based; settings: ES-2, 48 h; how it was run: as §2
HeLa [4] = assay: Antiproliferative activity against human HeLa cells after 48 hrs by MTT assay; format: functional, cell-based; how it was run: as §2
K562 = assay: Antiproliferative activity against human K562 cells after 48 hrs by MTT assay; format: functional, cell-based; settings: K562, 48 h; how it was run: as §2
MCF7 = assay: Antiproliferative activity against human MCF7 cells after 48 hrs by MTT assay; format: functional, cell-based; settings: MCF7, 48 h; how it was run: as §2
MDA-MB-231 = assay: Antiproliferative activity against human MDA-MB-231 cells after 48 hrs by MTT assay; format: functional, cell-based; settings: MDA-MB-231, 48 h; how it was run: as §2
HeLa [5] = assay: Anticlonogenic activity against human HeLa cells treated for 24 hrs measured after 2 weeks by crystal violet staining based inverted microscopic method; format: functional, cell-based
How it was run: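 HeLa cells seeded at 500 per well, exposed to compound 24 h, then grown 2 weeks at 37 °C, 5% CO₂. Washed with PBS, methanol-fixed 15 min, stained 0.1% crystal violet 10 min; colonies of more than 50 cells counted under inverted microscope to give inhibition rate.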

HeLa [6] = assay: Antimigratory activity against human HeLa cells assessed as reduction in wound closure at 1 uM by inverted microscopic method; format: functional, cell-based; settings: TDE = time-dependent effect
How it was run: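 2×10⁵ HeLa cells per well grown to confluence; pipette tip scratch made, cells treated with 1 μM compound and allowed to migrate; wound imaged by inverted microscope at 0, 12, 24 and 48 h, wound closure quantified.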

HeLa [7] = assay: Anti-invasive activity against human HeLa cells at 1 uM after 24 hrs using crystal violet staining by inverted microscopic based transwell chamber assay; format: functional, cell-based
How it was run: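 Transwell chambers, 8 μm pore, upper side precoated with Matrigel. 1×10⁵ HeLa cells seeded with compound (1 μM) in RPMI1640 with 1% FBS; lower chamber 10% FBS as chemoattractant. After 24 h at 37 °C, non-invaded cells swabbed off; membranes methanol-fixed 10 min, stained 0.5% crystal violet, counted microscopically.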

HeLa [8] = assay: Antimigratory activity against human HeLa cells at 1 uM after 24 hrs using crystal violet staining by inverted microscopic based transwell chamber assay; format: functional, cell-based
How it was run: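 Uncoated Transwell chambers, 8 μm pore. 5×10⁴ HeLa cells seeded in upper chamber with compound (1 μM) in RPMI1640 containing 1% FBS; 10% FBS below as chemoattractant. 24 h at 37 °C; upper-side cells removed, membrane methanol-fixed 10 min, 0.5% crystal violet stained, migrated cells counted under inverted microscope.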

[9] = Cytotoxicity against HUVEC after 48 hrs by MTT assay; format: cell-based; settings: human, HUVEC cells; how it was run: as §2
HUVEC = assay: Anti-angiogenic activity against HUVEC assessed as reduction in tube formation at 1 uM after 8 hrs by inverted microscopic method; format: functional, cell-based; settings: Homo sapiens
How it was run: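 Matrigel-coated wells gelled 30 min at 37 °C, 5% CO₂; 1×10⁵ HUVECs per well seeded in growth medium together with compound at 1 μM, vehicle control included. Incubated 8 h at 37 °C, 5% CO₂; capillary-like tube networks imaged under inverted microscope and quantified.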

Thoracic aorta = assay: Anti-angiogenic activity against Sprague-Dawley rat thoracic aorta assessed as reduction in microvessel outgrowth arising fron aortic rings at 5 uM after 6 days by inverted microscopic method; format: functional, tissue-based
How it was run: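 Thoracic aortas from 6-week-old male Sprague Dawley rats, perivascular tissue removed, cut into ~1 mm rings and embedded in Matrigel-coated wells. Rings treated with compound at 5 μM, vehicle control included, 6 days at 37 °C, 5% CO₂. Microvessel outgrowth imaged by inverted microscope; inhibition rate counted.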

HeLa [10] = assay: Nitric oxide releasing activity in human HeLa cells assessed as nitrite accumulation at 100 uM after 5 hrs by Griess reagent based colorimetric assay; format: ADME, cell-based
How it was run: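 HeLa cells (1×10⁵ per well) incubated 5 h with compound at 100 μM. Cell-free supernatant mixed 1:1 with Griess reagent for 10 min; absorbance at 540 nm; nitrite quantified against NaNO₂ standard curve.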

H22 = assay: Antitumor activity against […] xenografted in Kunming mouse assessed as increase in mouse survival rate at 100 mg/kg/day, ig once daily for 10 days relative to control; format: functional
How it was run: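 Female Kunming mice (20±2 g, 4–6 weeks), randomized 10 per group, were inoculated subcutaneously with H22 cells (4 × 10⁷/mL) on day 0. Dosing was intragastric, once daily for ten days, with a PBS/5% DMSO vehicle group and a positive-control group. Body weight was recorded before each dose, and survival was checked daily. Mean survival time was compared with vehicle.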

Mus musculus [11] = assay: Toxicity in Kunming mouse xenografted with […] assessed as decrease in body weight at 100 mg/kg/day, ig once daily for 10 days; format: organism-based; settings: in vivo, po, 240 h
How it was run: (§3)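 Female Kunming mice (20±2 g, 4–6 weeks), 10 per group, inoculated subcutaneously with H22 cells (4×10⁷/mL) on day 0. Compound 100 mg/kg/day given intragastrically once daily for 10 days; vehicle PBS with 5% DMSO. Body weight recorded before each dose; survival monitored daily.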

Mus musculus [12] = assay: Toxicity in Kunming mouse xenografted with […] assessed as increase in body weight at 100 mg/kg/day, ig once daily for 10 days; format: organism-based; settings: in vivo, po, 240 h; how it was run: as §3

Chain of 72 kDa type IV collagenase (P08253 whole entry, the tested form may be a part): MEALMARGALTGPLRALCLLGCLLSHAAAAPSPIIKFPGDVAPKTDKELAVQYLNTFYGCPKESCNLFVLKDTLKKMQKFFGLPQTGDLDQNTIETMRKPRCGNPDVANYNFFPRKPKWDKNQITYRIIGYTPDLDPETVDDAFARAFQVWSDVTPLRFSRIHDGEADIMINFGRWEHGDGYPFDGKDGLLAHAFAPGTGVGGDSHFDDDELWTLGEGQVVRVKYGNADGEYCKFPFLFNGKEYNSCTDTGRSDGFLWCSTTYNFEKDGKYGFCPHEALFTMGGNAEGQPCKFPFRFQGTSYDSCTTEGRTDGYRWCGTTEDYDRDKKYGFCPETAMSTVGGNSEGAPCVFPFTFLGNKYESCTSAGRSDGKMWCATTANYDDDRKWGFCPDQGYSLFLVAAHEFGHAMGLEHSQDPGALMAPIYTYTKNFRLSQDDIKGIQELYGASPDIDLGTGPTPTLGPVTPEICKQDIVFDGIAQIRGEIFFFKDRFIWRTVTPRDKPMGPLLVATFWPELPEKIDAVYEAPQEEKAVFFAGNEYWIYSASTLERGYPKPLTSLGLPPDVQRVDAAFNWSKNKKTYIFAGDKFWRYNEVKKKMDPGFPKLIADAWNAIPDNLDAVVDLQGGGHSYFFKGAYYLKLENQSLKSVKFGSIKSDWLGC

| SMILES | IC50 [1] | IC50 [2] | IC50 (A549) | IC50 [3] | IC50 (HeLa [4]) | IC50 (K562) | IC50 (MCF7) | IC50 (MDA-MB-231) | Activity (HeLa [5]) | Activity (HeLa [6]) | Activity (HeLa [7]) | Activity (HeLa [8]) | CC50 at 48 h [9] | Activity (HUVEC) | Activity (Thoracic aorta) | Nitrite concentration (HeLa [10]) | Activity (H22) | Activity (Mus musculus [11]) | Activity (Mus musculus [12]) |
| --- | --- | --- | --- | --- | --- | --- | --- | --- | --- | --- | --- | --- | --- | --- | --- | --- | --- | --- | --- |
| O=C(N[C@H]1C[C@@H](C(=O)NO)N(S(=O)(=O)c2ccc(Oc3ccccc3)cc2)C1)c1ccc2no[n+]([O-])c2c1 | 0.102 µM | 0.162 µM | 5.1 µM | 7.47 µM | 3.82 µM | 3.56 µM | 4.19 µM | 7.01 µM | Active | Tde | Active | Active | 32.5 µM | Active | Active | 34.43 µM | 40.48% | Toxic |  |
| COc1ccc(/C=C/C(=O)N2C[C@@H](NC(=O)c3ccc4no[n+]([O-])c4c3)C[C@H]2C(=O)NO)cc1OC | 0.345 µM | 0.388 µM | 13.2 µM | 14.1 µM | 6.49 µM | 4.61 µM | 10.7 µM | 9.81 µM | Active |  | Active |  | 36.3 µM | Active | Active | 33.11 µM |  |  |  |
| COc1ccc(/C=C/C(=O)N2C[C@@H](NC(=O)c3cccnc3)C[C@H]2C(=O)NO)cc1OC | 0.266 µM | 0.36 µM | 78.2 µM | > 200 µM | 185 µM | > 200 µM | > 200 µM | > 200 µM | Active |  | Active | Active | 39.8 µM | Active | Active |  | Active |  | Toxic |
| O=C(N[C@H]1C[C@@H](C(=O)NO)N(S(=O)(=O)c2ccc(Oc3ccccc3)cc2)C1)c1cccc2no[n+]([O-])c12 | 0.182 µM | 0.242 µM | 21.5 µM | 8.26 µM | 7.24 µM | 4.58 µM | 13 µM | 4.19 µM | Active |  | Active |  | 37.2 µM | Active | inactive | 27.87 µM |  |  |  |
| COc1ccc(/C=C/C(=O)N2C[C@@H](NC(=O)c3cccc4no[n+]([O-])c34)C[C@H]2C(=O)NO)cc1OC | 0.414 µM | 0.524 µM | 25.6 µM | 17.4 µM | 14.1 µM | 11.2 µM | 23.4 µM | 16.5 µM | Active |  | Active |  | 42.3 µM | Active | inactive | 25.51 µM |  |  |  |

From ChEMBL document CHEMBL4229514, “Synthesis and biological evaluation of novel benzofuroxan-based pyrrolidine hydroxamates as matrix metalloproteinase inhibitors with nitric oxide releasing activity” (Bioorg Med Chem, 2018)
